ChEMBL document CHEMBL1138784, “Rational design, synthesis, and biological evaluation of bis(pyrimido[5,6,1-de]acridines) and bis(pyrazolo[3,4,5-kl]acridine-5-carboxamides) as new anticancer agents” (J Med Chem, 2004)
pIC50: −log10 of the molar value.

How the values were obtained:
[1] = tested on: HT-29; test: Cytotoxicity is determined as the concentration required to inhibit the growth of human colon adenocarcinoma (HT-29) cell line; assay type: functional, cell-based
[2] = tested on: Nucleic Acid; test: Binding site preference is determined as the ratio of Poly (dA-dT)2 to Poly (dG-dC)2; assay type: nucleic-acid assay
Summary of the method: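 Ethidium displacement fluorometry at pH 7.0 (10 mM Na2HPO4, 10 mM NaH2PO4, 1 mM EDTA) with 1.26 μM ethidium bromide and 1 μM [poly(dA-dT)]2 or [poly(dG-dC)]2, 20 °C. Ex 546 nm, em 595 nm, drug added serially from a DMSO stock. Preference taken from the [AT]/[GC] ratio of C50 values, counted significant only below 0.7 or above 1.3.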

[3] = tested on: Nucleic Acid; test: Binding site preference is determined as the ratio of AT to GC
[4] = Cytotoxicity against human H460M cancer cell line was determined after 144 hr; assay type: functional, cell-based; details: Cancer cell lines
Summary of the method: (§1)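 MTT colorimetric assay. Cells seeded by growth characteristics and preincubated 24 h, then exposed to drug for 1 h or 144 h at 37 °C, 5% CO2. H460M, MKN45 and PC-3 were grown in RPMI 1640 with 10% FCS. HCT116 was grown in D-MEM with 10% FBS and 2 mM glutamine.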

[5] = Cytotoxicity against human HCT116 cancer cell line was determined after 1 hr; assay type: cell-based; details: HCT-116, 1 h; summary of the method: as §1
[6] = Cytotoxicity against human PC3 cancer cell line was determined after 1 hr; assay type: cell-based; details: Cancer cell lines; summary of the method: as §1
[7] = Cytotoxicity against human LoVo cancer cell line was determined after 1 hr; assay type: cell-based
Summary of the method: (§2)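 MTT assay on doxorubicin-sensitive LoVo and resistant LoVo/Dx cells, 24 h preincubation, then 1 h or 144 h drug exposure at 37 °C, 5% CO2. IC50 in nM. Resistance index is IC50 on LoVo/Dx divided by IC50 on LoVo.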

[8] = tested on: MKN-45; test: Cytotoxicity against human MKN45 cancer cell line was determined after 144 hr; assay type: functional, cell-based; details: MKN-45, 144 h; summary of the method: as §1
[9] = tested on: LoVo; test: Cytotoxicity against human LoVo cancer cell line was determined after 144 hr; assay type: functional, cell-based; summary of the method: as §2
[10] = Cytotoxicity against human H460M cancer cell line was determined after 1 hr; assay type: cell-based; details: Cancer cell lines; summary of the method: as §1
[11] = tested on: HCT-116; test: Cytotoxicity against human HCT116 cancer cell line was determined after 144 hr; assay type: functional, cell-based; details: HCT-116, 144 h; summary of the method: as §1
[12] = tested on: PC-3; test: Cytotoxicity against human PC3 cancer cell line was determined after 144 hr; assay type: functional, cell-based; details: PC-3, 144 h; summary of the method: as §1
[13] = Cytotoxicity against human MKN45 cancer cell line was determined after 1 hr; assay type: cell-based; details: Cancer cell lines; summary of the method: as §1

Binding site preference [2]	SMILES	pIC50 [1]	further results
1.6	CN(C)CCNc1ccc(C(=O)NCCCN(C)CCCNC(=O)c2ccc(NCCN(C)C)c3c(O)c4cc(O)ccc4nc23)c2nc3ccc(O)cc3c(O)c12	6.10	–
9.1	CN(C)CCn1c(=O)c2ccc(NCCN(C)CCNc3ccc4c(=O)n(CCN(C)C)c(=O)n5c6ccc(O)cc6c(=O)c3c45)c3c(=O)c4cc(O)ccc4n(c1=O)c23	6.41	–
12	CN(C)CCn1c(=O)c2ccc(NCCCCCCCCCCCCNc3ccc4c(=O)n(CCN(C)C)c(=O)n5c6ccccc6c(=O)c3c45)c3c(=O)c4ccccc4n(c1=O)c23	5.46	–
8.9	CN(C)CCn1c(=O)c2ccc(NCCCNc3ccc4c(=O)n(CCN(C)C)c(=O)n5c6ccccc6c(=O)c3c45)c3c(=O)c4ccccc4n(c1=O)c23	6.41	–
41	CN(C)CCn1c(=O)c2ccc(NCCCCCCCCNc3ccc4c(=O)n(CCN(C)C)c(=O)n5c6ccccc6c(=O)c3c45)c3c(=O)c4ccccc4n(c1=O)c23	6.44	–
1.8	CN(C)CCNC(=O)c1ccc(NCCCN(C)CCCNc2ccc(C(=O)NCCN(C)C)c3nc4ccc(O)cc4c(O)c23)c2c(O)c3cc(O)ccc3nc12	5.16	–
4.3	CN(C)CCn1c(=O)c2ccc(NCCN(C)CCNc3ccc4c(=O)n(CCN(C)C)c(=O)n5c6ccccc6c(=O)c3c45)c3c(=O)c4ccccc4n(c1=O)c23	6.96	–
84	CN(C)CCn1c(=O)c2ccc(NCCN(C)CCN(C)CCNc3ccc4c(=O)n(CCN(C)C)c(=O)n5c6ccccc6c(=O)c3c45)c3c(=O)c4ccccc4n(c1=O)c23	6.41	–
30	CN(C)CCn1c(=O)c2ccc(NCCCCCCNc3ccc4c(=O)n(CCN(C)C)c(=O)n5c6ccccc6c(=O)c3c45)c3c(=O)c4ccccc4n(c1=O)c23	7.37	–
4.6	COc1cc2c(=O)c3c(NCCCN(C)CCCNc4ccc5c(=O)n(CCN(C)C)c(=O)n6c7cc(OC)c(OC)cc7c(=O)c4c56)ccc4c(=O)n(CCN(C)C)c(=O)n(c2cc1OC)c43	6.60	–
2.8	CN(C)CCN1Nc2c3cc(O)ccc3nc3c(C(=O)NCCN(C)CCNC(=O)c4ccc5c6c(c7cc(O)ccc7nc46)NN5CCN(C)C)ccc1c23	< 5.00	–

More lines, now with the values behind:

SMILES	Binding site preference [2]	pIC50 [1]	further results
CN(C)CCNC(=O)c1ccc(NCCCN(C)CCCNc2ccc(C(=O)NCCN(C)C)c3nc4ccccc4c(O)c23)c2c(O)c3ccccc3nc12	–	9.37	–
CN(C)CCNC(=O)c1ccc2c3c(c4cc(O)ccc4nc13)NN2CCN(C)C	5.1	–	–
COc1ccc2nc3c(C(=O)NCCN(C)C)ccc(NCCCN(C)CCCNc4ccc(C(=O)NCCN(C)C)c5nc6ccc(OC)cc6c(O)c45)c3c(O)c2c1	1.9	7.41	–
COc1ccc2c(c1)-c1nn(CCN(C)C)c3ccc(C(=O)NCCN(C)C)c(c13)N2	1.6	–	–
CN(C)CCNc1ccc2c(=O)n(CCN(C)C)c(=O)n3c4ccc([N+](=O)[O-])cc4c(=O)c1c23	–	–	Binding site preference [3]: 0.12
COc1ccc2c(c1)c(=O)c1c(NCCN(C)CCNc3ccc4c(=O)n(CCN(C)C)c(=O)n5c6ccc(OC)cc6c(=O)c3c45)ccc3c(=O)n(CCN(C)C)c(=O)n2c31	–	6.14	–
CN(C)CCN1Nc2c3cc(O)ccc3nc3c(C(=O)NCCCN(C)CCCNC(=O)c4ccc5c6c(c7cc(O)ccc7nc46)NN5CCN(C)C)ccc1c23	1.3	6.11	–
CN(C)CCN1Nc2c3ccccc3nc3c(C(=O)NCCN(C)CCNC(=O)c4ccc5c6c(c7ccccc7nc46)NN5CCN(C)C)ccc1c23	4.3	6.44	–
CN(C)CCNc1ccc(C(=O)NCCCN(C)CCCNC(=O)c2ccc(NCCN(C)C)c3c(=O)c4ccccc4[nH]c23)c2[nH]c3ccccc3c(=O)c12	10	7.24	–
CN(C)CCNC(=O)c1ccc2c3c(c4ccccc4nc13)NN2CCN(C)C	3.4	–	–
COc1ccc2c(c1)-c1nn(CCN(C)C)c3ccc(C(=O)NCCN(C)CCNC(=O)c4ccc5c6c(c7cc(OC)ccc7nc46)NN5CCN(C)C)c(c13)N2	2.8	6.82	–
CN(C)CCNc1ccc2c(=O)n(CCN(C)C)c(=O)n3c4ccccc4c(=O)c1c23	–	–	Binding site preference [3]: 0.57
CN(C)CCNc1ccc2c(=O)n(CCN(C)C)c(=O)n3c4ccc(O)cc4c(=O)c1c23	–	–	Binding site preference [3]: 0.25
COc1ccc2nc3c(C(=O)NCCCN(C)CCCNC(=O)c4ccc(NCCN(C)C)c5c(O)c6cc(OC)ccc6nc45)ccc(NCCN(C)C)c3c(O)c2c1	2.5	8.70	–
O=C1c2c(O)ccc(O)c2C(=O)c2c(NCCNCCO)ccc(NCCNCCO)c21 [MITOXANTRONE]	–	–	pIC50 [4]: 9.12; pIC50 [5]: 6.96; pIC50 [6]: 7.12; pIC50 [7]: 7.92; pIC50 [8]: 7.92; pIC50 [9]: 8.48; pIC50 [10]: 9.07; pIC50 [11]: 8.24; pIC50 [12]: 8.15; pIC50 [13]: 8.17
COc1ccc2c(c1)c(=O)c1c(NCCN(C)C)ccc3c(=O)n(CCN(C)C)c(=O)n2c31	–	–	Binding site preference [3]: 0.22
CN(C)CCNC(=O)c1ccc(NCCCN(C)CCCNc2ccc(C(=O)NCCN(C)C)c3nc4ccc([N+](=O)[O-])cc4c(O)c23)c2c(O)c3cc([N+](=O)[O-])ccc3nc12	–	> 10.00	–
COc1cc2c(=O)c3c(NCCN(C)C)ccc4c(=O)n(CCN(C)C)c(=O)n(c2cc1OC)c43	–	–	Binding site preference [3]: 0.12
